Assay results published in ChEMBL document CHEMBL1145839, “N-(3-acyloxy-2-benzylpropyl)-N'-[4-(methylsulfonylamino)benzyl]thiourea analogues: novel potent and high affinity antagonists and partial antagonists of the vanilloid receptor” (J Med Chem, 2003).
The source made the active and inactive calls. No cut-off for these calls is given here.

Key:
[1] = molecular target: T1, Transient receptor potential cation channel subfamily V member 1 (Rattus norvegicus, UniProt O35433); test: (§1) In vitro [Ca2+] influx relative to capsaicin by Rat Vanilloid receptor (VR1) expressing CHO cells; format: functional, cell-based
[2] = molecular target: Transient receptor potential cation channel subfamily V member 1 (Rattus norvegicus) (UniProt O35433); test: Inhibition of capsaicin-induced [Ca2+] uptake by Rat Vanilloid receptor 1 (VR1) expressing CHO cells (ineffective); format: functional, cell-based
[3] = molecular target: T1, Transient receptor potential cation channel subfamily V member 1; test: In vitro binding to Rat Vanilloid receptor 1 (VR1) expressing CHO cells compared to capsaicin; format: cell-based
In short: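 Tet-off CHO cells stably expressing rat VR1, induced by 48 h culture without tetracycline, harvested with trypsin/EDTA, pelleted and stored at -20 °C. About 5×10^5 cells per tube incubated 60 min at 37 °C with 50-100 pM [3H]RTX, a range of competitor concentrations and 0.25 mg/mL BSA in DPBS with Ca2+/Mg2+. Nonspecific binding measured with 100 nM unlabeled RTX. α-glycoprotein added after incubation, membranes pelleted, scintillation counting. Ki from Hill fit; at least three experiments.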

[4] = molecular target: Transient receptor potential cation channel subfamily V member 1 (Rattus norvegicus) (UniProt O35433); test: Displacement of [3H]RTX binding to Rat Vanilloid receptor 1 (VR1) at 10 uM
[5] = molecular target: T1, Transient receptor potential cation channel subfamily V member 1; test: Inhibition of capsaicin-induced [Ca2+] uptake by Rat Vanilloid receptor 1 (VR1) expressing CHO cells; format: cell-based
[6] = molecular target: T1, Transient receptor potential cation channel subfamily V member 1; test: In vitro binding affinity towards Rat Vanilloid receptor 1 (VR1) by [3H]RTX displacement.
In short: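 Rat VR1 stably expressed in tet-off CHO cells; cells grown without antibiotic for 48 h, trypsin-harvested, pelleted and stored at -20 °C. About 5×10^5 cells incubated with 50-100 pM [3H]RTX plus competitor in DPBS (Ca2+/Mg2+) with 0.25 mg/mL BSA, 60 min at 37 °C. Nonspecific binding taken with 100 nM unlabeled RTX.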

[7] = molecular target: Transient receptor potential cation channel subfamily V member 1 (Rattus norvegicus) (UniProt O35433); test: as §1; format: functional, cell-based; settings: concentration not given here
[8] = molecular target: Transient receptor potential cation channel subfamily V member 1 (Rattus norvegicus) (UniProt O35433); settings: CHO

Sequence of Transient receptor potential cation channel subfamily V member 1 (Rattus norvegicus) (O35433 whole entry): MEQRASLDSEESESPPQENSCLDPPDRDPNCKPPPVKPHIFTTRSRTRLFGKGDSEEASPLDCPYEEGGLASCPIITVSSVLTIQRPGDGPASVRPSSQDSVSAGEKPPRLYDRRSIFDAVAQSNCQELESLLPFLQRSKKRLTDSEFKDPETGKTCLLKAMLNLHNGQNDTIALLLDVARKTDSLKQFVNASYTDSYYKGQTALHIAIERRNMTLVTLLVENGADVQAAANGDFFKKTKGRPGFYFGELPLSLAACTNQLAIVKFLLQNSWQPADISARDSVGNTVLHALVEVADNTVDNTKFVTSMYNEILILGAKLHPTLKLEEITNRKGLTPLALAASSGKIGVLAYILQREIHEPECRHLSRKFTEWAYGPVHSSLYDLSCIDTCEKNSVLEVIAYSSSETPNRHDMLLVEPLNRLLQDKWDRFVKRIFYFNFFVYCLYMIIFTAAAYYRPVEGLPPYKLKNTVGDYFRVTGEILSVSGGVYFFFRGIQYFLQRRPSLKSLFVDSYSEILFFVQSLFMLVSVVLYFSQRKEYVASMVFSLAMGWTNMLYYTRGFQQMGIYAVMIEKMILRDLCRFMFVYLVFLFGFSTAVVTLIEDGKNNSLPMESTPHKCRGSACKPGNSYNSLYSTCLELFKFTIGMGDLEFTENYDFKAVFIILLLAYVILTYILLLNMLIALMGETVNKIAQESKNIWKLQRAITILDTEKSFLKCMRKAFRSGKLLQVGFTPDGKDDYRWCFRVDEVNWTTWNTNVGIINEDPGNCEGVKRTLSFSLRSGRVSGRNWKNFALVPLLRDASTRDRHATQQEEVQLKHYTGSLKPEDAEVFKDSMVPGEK
T1 sequence (O35433 whole entry): as above

Structure (SMILES)	EC50 [1]	Ki [6]	further results
Cc1ccc(CC(CN/C(S)=N/Cc2ccc(NS(C)(=O)=O)cc2)COC(=O)c2ccccc2)cc1C (stereo unspecified)	1730 nM	–	–
COc1cc(CNC(=O)CCCC/C=C/C(C)C)ccc1O	–	–	NE [2]: inactive
C=C(C)[C@]12C[C@@H](C)[C@@]34O[C@](Cc5ccccc5)(O[C@@H]1[C@@H]3C=C(COC(=O)Cc1ccc(O)c(OC)c1)C[C@]1(O)C(=O)C(C)=C[C@@H]41)O2 [RESINIFERATOXIN]	–	–	Ki [3]: 0.13 nM
Cc1ccc(CC(CN/C(S)=N/Cc2ccc(NS(=O)(=O)C(F)(F)F)cc2)COC(=O)C(C)(C)C)cc1C (stereo unspecified)	–	–	inhibition [4]: 15.5%; NE [2]: inactive
COc1cc(CNC(=S)NCC(COC(=O)C(C)(C)C)Cc2ccc(C)c(C)c2)ccc1O (stereo unspecified)	1.97 nM	–	NE [2]: inactive
CC(C)(C)C(=O)OCC(C/N=C(\S)NCc1ccc(NS(C)(=O)=O)cc1)Cc1ccc(C(C)(C)C)cc1 (stereo unspecified)	–	64 nM	Ki [5]: 86 nM
CC(C)(C)c1ccc(CC(CNC(=S)NCc2ccc(NS(C)(=O)=O)cc2)COC(=O)c2ccccc2)cc1 (stereo unspecified)	2790 nM	239 nM	–
COc1cc(CNC(=S)NCC(COC(=O)c2ccccc2)Cc2ccc(C)c(C)c2)ccc1NS(C)(=O)=O (stereo unspecified)	166 nM	148 nM	–
CCCS(=O)(=O)Nc1ccc(C/N=C(\S)NCC(COC(=O)C(C)(C)C)Cc2ccc(C)c(C)c2)cc1 (stereo unspecified)	–	313 nM	Ki [5]: 940 nM
Cc1ccc(CC(CNC(=S)NCc2ccc(NS(C)(=O)=O)cc2)COC(=O)C(C)(C)C)cc1C (stereo unspecified)	–	29.3 nM	Ki [5]: 67 nM
COc1cc(CNC(=S)NCC(COC(=O)C(C)(C)C)Cc2ccc(C(C)(C)C)cc2)ccc1O (stereo unspecified)	2.83 nM	–	NE [2]: inactive
Cc1ccc(CC(CNC(=S)NCc2ccc(NC(=O)C(C)C)cc2)COC(=O)C(C)(C)C)cc1C (stereo unspecified)	1140 nM	2600 nM	–
COc1cc(C/N=C(\S)NCC(COC(=O)c2ccccc2)Cc2ccc(C(C)(C)C)cc2)ccc1NS(C)(=O)=O (stereo unspecified)	252 nM	77.2 nM	–
CCS(=O)(=O)Nc1ccc(C/N=C(\S)NCC(COC(=O)C(C)(C)C)Cc2ccc(C)c(C)c2)cc1 (stereo unspecified)	–	108 nM	Ki [5]: 309 nM
Cc1ccc(CC(CNC(=S)NCc2ccc(NS(C)(=O)=O)c(F)c2)COC(=O)C(C)(C)C)cc1C (stereo unspecified)	–	54 nM	Ki [5]: 7.8 nM
Cc1ccc(CC(CNC(=S)NCc2ccc(CNS(C)(=O)=O)cc2)COC(=O)C(C)(C)C)cc1C (stereo unspecified)	1700 nM	3000 nM	–
Cc1ccc(CC(CN/C(S)=N/Cc2ccc(NS(C)(=O)=O)cc2)COC(=O)C(C)(C)C)cc1C (stereo unspecified)	–	–	inhibition [7]: 7%
Cc1ccc(CC(CN/C(S)=N/Cc2ccc(NS(=O)(=O)c3ccccc3)cc2)COC(=O)C(C)(C)C)cc1C (stereo unspecified)	–	2500 nM	NE [2]: inactive
Cc1ccc(CC(CN/C(S)=N/Cc2ccc(NS(=O)(=O)C(C)C)cc2)COC(=O)C(C)(C)C)cc1C (stereo unspecified)	790 nM	227 nM	–
CC(=O)Nc1ccc(CNC(=S)NCC(COC(=O)C(C)(C)C)Cc2ccc(C)c(C)c2)cc1 (stereo unspecified)	450 nM	1700 nM	–
COc1cc(C/N=C(\S)NCC(COC(=O)C(C)(C)C)Cc2ccc(C)c(C)c2)ccc1NS(C)(=O)=O (stereo unspecified)	22 nM	49 nM	–
Oc1cc2c(cc1O)CN(C(=S)NCCc1ccc(Cl)cc1)CCC2	–	–	NE [8]: inactive
Cc1ccc(CC(CN/C(S)=N/Cc2cccc(NS(C)(=O)=O)c2)COC(=O)C(C)(C)C)cc1C (stereo unspecified)	990 nM	355 nM	–
